The text below walks through data of ChEMBL document CHEMBL1133213, “Synthesis, molecular modeling and preliminary biological evaluation of 1-amino-3-phosphono-3-cyclopentene-1-carboxylic acid and 1-amino-3-phosphono-2-cyclopentene-1-carboxylic acid, two novel agonists of metabotropic glutamate receptors of group III” (Bioorg Med Chem Lett, 2000).

Assay [1] concerns the target T1, Metabotropic glutamate receptor 4 (Homo sapiens, UniProt Q14833). Description: Agonistic activity at Metabotropic glutamate receptor 4 expressed in mammalian cells by GTPgammaS binding assay. The assay is classed as cell-based. In a few lines: (§1)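 [35S]-GTPγS binding to membranes prepared from CHO cells expressing human mGlu4a. Stimulation is normalised to that given by 1 mM L-Glu. Points are mean ± SEM of three determinations from one experiment.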

In assay [2] the target is T1, Metabotropic glutamate receptor 4. Description: Agonistic activity on Human mGlu4a receptor expressed in recombinant mammalian cells by GTPgammaS binding assay. The assay is classed as cell-based. In a few lines: as §1
In general terms: Binding of GTPγS marks nucleotide exchange on a G protein.

Assay [3] concerns the target T2, Metabotropic glutamate receptor 2 (Homo sapiens, UniProt Q14416). Description: Agonistic activity on Human Metabotropic glutamate receptor 2 expressed in recombinant mammalian cells by GTPgammaS binding assay. The assay is classed as cell-based. Put shortly: (§2)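 [35S]-GTPγS binding assay in a CHO cell line expressing human mGlu2.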
For assay [4], the target named is T1, Metabotropic glutamate receptor 4. Description: Inhibition of forskolin-stimulated cAMP accumulation in CHO cells expressing hmGlu4a; No full inhibition. The assay is classed as functional, cell-based. (cAMP levels reflect the balance of adenylyl cyclase and phosphodiesterase activity.)
Assay [5] shares this target. Description: Inhibition of forskolin-stimulated cAMP accumulation in CHO cells expressing hmGlu4a. The class given is functional, cell-based.
Assay [6] deals with T2, Metabotropic glutamate receptor 2. Description: Inhibitory concentration on Human Metabotropic glutamate receptor 2 expressed in recombinant mammalian cells by GTPgammaS binding assay. The class given is cell-based. In a few lines:
as §2

Assay [7] deals with T1, Metabotropic glutamate receptor 4. Description: Inhibitory concentration on Human mGlu4 receptor expressed in recombinant mammalian cells by GTPgammaS binding assay. The assay is classed as cell-based.
The target in assay [8] is T2, Metabotropic glutamate receptor 2. Description: Inhibitory concentration on Human mGlu2 receptor expressed in recombinant mammalian cells by GTPgammaS binding assay. The assay is classed as cell-based. In a few lines: as §2
The target of assay [9] is T1, Metabotropic glutamate receptor 4. Description: Agonistic activity on Human mGlu4a receptor expressed in recombinant mammalian cells by GTPgammaS binding assay; Partial agonist. The class given is cell-based. Put shortly:
as §1

Assay [10] deals with T2, Metabotropic glutamate receptor 2. Description: Agonistic activity on Human mGlu2 receptor expressed in recombinant mammalian cells by GTPgammaS binding assay. The class given is cell-based. In a few lines:
as §2

T2 sequence (Q14416 whole entry): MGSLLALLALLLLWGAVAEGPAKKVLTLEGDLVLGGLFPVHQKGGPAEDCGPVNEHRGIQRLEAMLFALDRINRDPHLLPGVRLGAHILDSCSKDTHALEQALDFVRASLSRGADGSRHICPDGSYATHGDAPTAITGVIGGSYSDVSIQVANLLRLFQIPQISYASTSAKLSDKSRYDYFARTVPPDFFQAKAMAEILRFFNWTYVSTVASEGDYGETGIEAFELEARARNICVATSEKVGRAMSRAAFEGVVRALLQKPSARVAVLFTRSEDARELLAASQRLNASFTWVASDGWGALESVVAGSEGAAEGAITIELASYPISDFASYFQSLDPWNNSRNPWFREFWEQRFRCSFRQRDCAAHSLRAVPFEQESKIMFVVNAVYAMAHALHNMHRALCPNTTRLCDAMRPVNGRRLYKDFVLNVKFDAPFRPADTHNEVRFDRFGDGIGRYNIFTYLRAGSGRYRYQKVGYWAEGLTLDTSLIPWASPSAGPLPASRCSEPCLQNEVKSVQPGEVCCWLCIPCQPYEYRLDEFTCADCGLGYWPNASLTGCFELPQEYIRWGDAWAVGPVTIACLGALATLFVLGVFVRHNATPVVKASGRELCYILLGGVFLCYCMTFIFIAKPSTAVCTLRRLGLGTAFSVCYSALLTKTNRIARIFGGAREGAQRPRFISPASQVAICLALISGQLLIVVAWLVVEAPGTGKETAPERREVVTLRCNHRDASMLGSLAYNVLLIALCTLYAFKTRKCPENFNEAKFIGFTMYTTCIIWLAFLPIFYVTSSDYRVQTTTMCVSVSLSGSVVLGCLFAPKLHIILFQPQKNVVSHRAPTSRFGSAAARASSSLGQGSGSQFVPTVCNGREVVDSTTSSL
T1 sequence (Q14833 whole entry): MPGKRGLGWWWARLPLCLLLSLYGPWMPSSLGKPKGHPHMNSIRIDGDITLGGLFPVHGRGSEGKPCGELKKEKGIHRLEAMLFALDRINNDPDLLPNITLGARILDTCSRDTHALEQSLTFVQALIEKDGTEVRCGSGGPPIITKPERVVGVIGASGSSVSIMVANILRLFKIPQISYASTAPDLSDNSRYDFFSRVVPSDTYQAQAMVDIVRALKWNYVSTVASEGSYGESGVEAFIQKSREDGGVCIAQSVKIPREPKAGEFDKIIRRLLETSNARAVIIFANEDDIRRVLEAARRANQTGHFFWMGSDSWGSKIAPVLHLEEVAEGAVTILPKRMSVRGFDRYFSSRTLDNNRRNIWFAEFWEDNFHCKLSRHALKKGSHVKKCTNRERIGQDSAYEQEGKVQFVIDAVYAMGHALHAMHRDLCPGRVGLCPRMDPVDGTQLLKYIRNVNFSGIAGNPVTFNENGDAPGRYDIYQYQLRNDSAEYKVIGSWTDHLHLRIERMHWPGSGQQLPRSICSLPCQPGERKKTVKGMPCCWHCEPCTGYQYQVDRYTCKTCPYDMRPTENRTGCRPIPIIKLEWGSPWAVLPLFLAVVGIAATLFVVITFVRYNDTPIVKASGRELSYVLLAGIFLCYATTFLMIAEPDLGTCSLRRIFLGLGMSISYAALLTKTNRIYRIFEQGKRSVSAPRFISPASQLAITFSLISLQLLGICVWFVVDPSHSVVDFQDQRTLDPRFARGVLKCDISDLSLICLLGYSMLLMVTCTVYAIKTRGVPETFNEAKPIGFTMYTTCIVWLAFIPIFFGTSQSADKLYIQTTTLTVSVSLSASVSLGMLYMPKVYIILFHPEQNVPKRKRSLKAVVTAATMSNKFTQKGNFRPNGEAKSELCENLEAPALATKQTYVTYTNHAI

Usually EC50 stands for the concentration needed to bring the measured effect to its halfway point. The molecule `NC1(C(=O)O)C[C@@H](C(=O)O)[C@H](C(=O)O)C1` returned an EC50 in assay [1] of 9 µM.
`N[C@@]1(C(=O)O)CCC(P(=O)(O)O)C1` (single isomer, unassigned): the EC50 in [1] was found to be 27 µM.
Same read-out and setting: the same measure for `N[C@@H](CCP(=O)(O)O)C(=O)O`: 0.5 µM.
Still for that read-out and setting: as for `N[C@]1(C(=O)O)C[C@@H]1CP(=O)(O)O`, the figure is 0.58 µM; as for `N[C@@H](COP(=O)(O)O)C(=O)O` [DEXFOSFOSERINE], 1 µM.
The same measure, in the same setting: as for `N[C@@]1(C(=O)O)C[C@H](C(=O)O)[C@H](C(=O)O)C1`, the figure is 7 µM.
The term IC50 denotes the point on the concentration scale where inhibition reaches its midpoint. Turning to `NC1(C(=O)O)CC=C(P(=O)(O)O)C1` (stereo unspecified), the EC50 was 17 µM in assay [2], more than 300 µM in assay [3] and approximately 30 µM in [4]. The IC50 in assay [5] was more than 100 µM; in [6] it was more than 300 µM; in assay [7], more than 100 µM.
`NC1(C(=O)O)C=C(P(=O)(O)O)CC1` (stereo unspecified): the results for the IC50 in assay [8], in [5] and in [7] were more than 200 µM, more than 100 µM and more than 100 µM, respectively. The EC50 is more than 30 µM in assay [9], more than 300 µM in assay [10] and more than 30 µM in assay [5].
In assay [1], `N[C@@]1(C(=O)O)CC[C@H](P(=O)(O)O)C1` showed a 50% effective concentration (EC50) of 86 µM.
On to `NC(C(=O)O)c1ccc(P(=O)(O)O)cc1` (stereo unspecified), for which, in [1], it took 4.7 µM to reach a half-maximal effect (EC50).
Molecule `N[C@]1(C(=O)O)C[C@H]1CP(=O)(O)O` returned an EC50 in assay [1] of 7.9 µM.
